Results: ChEMBL document CHEMBL1122854, “Novel bis[1,6-dihydro-6,6-dimethyl-1,3,5-triazine-2,4-diamines] as antitrypanosomal agents” (1985)
Where “and” joins values, the source holds several entries; their conditions need not be identical. Equal values may be shown once.

Assays:
[1] = test system: Trypanosoma brucei rhodesiense; assay: Antitrypanosomal activity was evaluated against Trypanosoma rhodesiense infections in mice, at dose 212 mg/kg, administered subcutaneously; type: functional; conditions: route subcutaneous
Summary of the method: (§1)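 Six-week-old IUR/HA Swiss mice (30-32 g), 5 per dose, infected ip with 0.5 mL of a 1:50 000 dilution of heparinized heart blood from donor mice infected 3 days before (Wellcome CT strain). Single sc dose in peanut oil about 2 h post-inoculation. Deaths before day 4 counted toxic. ΔMST versus untreated controls; survivors at 30 days counted cured.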

Mus musculus [2] = assay: Antitrypanosomal activity was evaluated against Trypanosoma rhodesiense infections in mice, at dose 212 mg/kg, administered subcutaneously; Cures; type: functional; conditions: route subcutaneous
Summary of the method: (§2)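 IUR/HA Swiss mice (six weeks old, 30-32 g) infected i.p. with Wellcome CT strain T. rhodesiense. A single subcutaneous dose in peanut oil was given about 2 h after inoculation, with five mice per dose level. Positive control was stilbamidine or 2-hydroxystilbamidine isethionate at 40 mg/kg. Deaths before day 4 were scored toxic, and 30-day survivors cured.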

[3] = test system: Trypanosoma brucei rhodesiense; assay: Antitrypanosomal activity against Trypanosoma rhodesiense infections in mice, 3.3 mg/kg administered subcutaneously; type: functional; conditions: route subcutaneous; summary of the method: as §1
[4] = test system: Trypanosoma brucei rhodesiense; assay: Antitrypanosomal activity against Trypanosoma rhodesiense infections in mice, 6.6 mg/kg administered subcutaneously; type: functional; conditions: route subcutaneous; summary of the method: as §1
Mus musculus [5] = assay: (§3) Antitrypanosomal activity was evaluated against Trypanosoma rhodesiense infections in mice, at dose 26 mg/kg, administered orally; Cures; type: functional
Summary of the method: (§4)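 Oral dosing of IUR/HA Swiss mice (six weeks old, 30-32 g) infected i.p. with Wellcome CT strain T. rhodesiense, with five mice per dose level. Survival was followed for 30 days. Deaths before day 4 were counted as toxic and 30-day survivors as cured. ΔMST is the difference in mean survival time between treated and control mice.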

Mus musculus [6] = assay: Antitrypanosomal activity was evaluated against Trypanosoma rhodesiense infections in mice, at dose 26 mg/kg, administered orally; type: functional; conditions: route oral
Mus musculus [7] = assay: Antitrypanosomal activity was evaluated against Trypanosoma rhodesiense infections in mice, at dose 106 mg/kg, administered orally; Cures; type: functional; summary of the method: as §4
Mus musculus [8] = assay: (§5) Antitrypanosomal activity was evaluated against Trypanosoma rhodesiense infections in mice, at dose 424 mg/kg, administered orally; type: functional; conditions: route oral
Mus musculus [9] = assay: Antitrypanosomal activity was evaluated against Trypanosoma rhodesiense infections in mice, at dose 13 mg/kg, administered subcutaneously; type: functional; conditions: route subcutaneous; summary of the method: as §1
Mus musculus [10] = assay: Antitrypanosomal activity was evaluated against Trypanosoma rhodesiense infections in mice, at dose 106 mg/kg, administered orally; type: functional; conditions: route oral
[11] = test system: Trypanosoma brucei rhodesiense; assay: Antitrypanosomal activity was evaluated against Trypanosoma rhodesiense infections in mice, at dose 1.6 mg/kg, administered subcutaneously; type: functional; conditions: route subcutaneous; summary of the method: as §1
Mus musculus [12] = assay: as §3; type: functional; remark: listed apart in the source
Mus musculus [13] = assay: as §5; type: functional; conditions: route oral, 424 mg/kg; summary of the method: as §4
Mus musculus [14] = assay: Antitrypanosomal activity was evaluated against Trypanosoma rhodesiense infections in mice, at dose 424 mg/kg, administered orally; Cures; type: functional; summary of the method: as §4
Mus musculus [15] = assay: Antitrypanosomal activity was evaluated against Trypanosoma rhodesiense infections in mice, at dose 6.6 mg/kg, administered subcutaneously;Cures; type: functional; conditions: route subcutaneous; summary of the method: as §2
Mus musculus [16] = assay: Antitrypanosomal activity was evaluated against Trypanosoma rhodesiense infections in mice, at dose 13 mg/kg, administered subcutaneously;Cures; type: functional; conditions: route subcutaneous; summary of the method: as §2
[17] = test system: Trypanosoma brucei rhodesiense; assay: Anti-trypanosomal activity against Trypanosoma rhodesiense infections in mice, 26 mg/kg administered subcutaneously; type: functional; conditions: route subcutaneous; summary of the method: as §1
[18] = test system: Trypanosoma brucei rhodesiense; assay: Antitrypanosomal activity against Trypanosoma rhodesiense infections in mice, 424 mg/kg administered subcutaneously; type: functional; conditions: route subcutaneous; summary of the method: as §2
Mus musculus [19] = assay: (§6) Antitrypanosomal activity was evaluated against Trypanosoma rhodesiense infections in mice, at dose 106 mg/kg, administered subcutaneously; type: functional; conditions: route subcutaneous; summary of the method: as §2
Mus musculus [20] = assay: Antitrypanosomal activity was evaluated against Trypanosoma rhodesiense infections in mice, at dose 0.8mg/kg, administered subcutaneously
Mus musculus [21] = assay: Antitrypanosomal activity was evaluated against Trypanosoma rhodesiense infections in mice, at dose 13 mg/kg, administered subcutaneously;Toxic; type: functional; conditions: route subcutaneous; summary of the method: as §2
[22] = test system: Trypanosoma brucei rhodesiense; assay: Antitrypanosomal activity was evaluated against Trypanosoma rhodesiense infections in mice, at dose 26 mg/kg, administered subcutaneously; type: functional; conditions: route subcutaneous; summary of the method: as §2
[23] = test system: Trypanosoma brucei rhodesiense; assay: as §6; type: functional; conditions: route subcutaneous; summary of the method: as §2

`CC1(C)N=C(N)N=C(N)N1c1ccc(/N=N/c2ccc(N3C(N)=NC(N)=NC3(C)C)cc2)cc1.Cl.Cl` was tested, and the “Delta MST” value [1] was 0.9 days, the Cures (Mus musculus [2]) was 4 and the “Delta MST” value [3] was 0.2 days. The “Delta MST” value [4] was 1 days, the Cures (Mus musculus [5]) was 4 and 5 and the “Delta MST” value (Mus musculus [6]) was 1 days. The Cures (Mus musculus [7]) was 4 and 5, the “Delta MST” value (Mus musculus [8]) was 0.1 days and the “Delta MST” value (Mus musculus [9]) was 1.6 days. For the same molecule, the “Delta MST” value (Mus musculus [10]) was 5.9 days, the “Delta MST” value [11] was 0 days and the “Delta MST” value (Mus musculus [12]) was 1.9 days. The Toxic (Mus musculus [13]) was 2 and 1 and the Cures (Mus musculus [14]) was 4.
`CC1(C)N=C(N)N=C(N)N1c1ccc(Oc2ccc(N3C(N)=NC(N)=NC3(C)C)cc2)cc1.Cl.Cl` was tested, and the “Delta MST” value [3] was 4.2 days, the Cures (Mus musculus [15]) was 1 and the “Delta MST” value [4] was 5.3 days. For the same molecule, the Cures (Mus musculus [16]) was 2, the “Delta MST” value [17] was 5 days and the Toxic [18] was 5. It also gave a Toxic (Mus musculus [19]) of 5.
For `CC1(C)N=C(N)N=C(N)N1c1cccc(NC(=O)Nc2cccc(N3C(N)=NC(N)=NC3(C)C)c2)c1.Cl.Cl`, the “Delta MST” value (Mus musculus [20]) was 0.2 days, the “Delta MST” value [3] was 0 days and the “Delta MST” value [4] was 0 days. The Toxic (Mus musculus [21]) was 3, the Toxic [22] was 5 and the “Delta MST” value [11] was 0 days. It also gave a Toxic [18] of 5 and a Toxic [23] of 5.
